Data: paper PMC4471785 (Cancer Science, 2015)
Each block holds one compound with its values, some of them ahead of it.

Tests used:
LAT1 = LAT1 (Homo sapiens, UniProt Q01650); experiment: Inhibition of DOX or Asp-DOX uptake into S2-LAT1 cells by amino acids; format: cell-based; conditions: 100 μmol/L amino acid, 2 min; for Inhibition of the uptake of Asp-DOX by amino acids: 20 μmol/L Asp-DOX; for Inhibition of the uptake of DOX by amino acids: 20 μmol/L DOX
Method in brief: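 S2-LAT1 cells incubated 2 min with 20 μmol/L test compound, with or without 100 μmol/L Leu, Met, Phe, Asp, Glu or Gly. Uptake stopped by three cold DPBS washes. Internalised drug extracted with methanol and quantified by HPLC.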

HepG2 tumors = experiment: Biodistribution in HepG2 tumor-bearing mice; format: in vivo; conditions: HepG2 models; DOX-treated versus Asp-DOX-treated mice; 5 mg/kg i.v.; 1 h
Method in brief: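 Male nude mice ([…], 4 weeks, 18–22 g) implanted s.c. above the right femoral joint with 1.0 × 107 HepG2, HCT116 or H1299 cells in 0.1 mL PBS, 3–5 per line. On day 20, with tumours about 100 mm3, 5 mg/kg given i.v. Killed 1 h later; tissues frozen in liquid nitrogen. Homogenates extracted twice with methanol (1-naphthol internal standard) for HPLC/MS; reported as % injected dose/g tissue.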

H1299 (LAT1-negative) = experiment: Cellular uptake in vitro, H1299; format: cell-based, human; conditions: 2 h
Method in brief: (§1)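 HepG2 or H1299 cells seeded at 1.5 × 10^5/well and grown 48 h. Then exposed to test compound at 0, 10, 20 or 50 μg/mL in serum-free medium for 2 h at 37°C, 5% CO2. Rinsed three times with cold DPBS and imaged by fluorescence (excitation 475 nm, 580 nm). Cells then extracted with methanol and sonicated 10 min; supernatant quantified by HPLC/MS.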

[1] = system: H1299 (human non-small cell lung carcinoma cell line); experiment: MTT cytotoxicity, H1299; format: cell-based; conditions: 48 h
Method in brief: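 Cells maintained in DMEM or RPMI-1640 with 10% FBS, penicillin and streptomycin at 37°C, 5% CO2. Seeded at 2000–4000 cells/well and grown 48 h, then exposed to test compound at 10, 20 or 50 μg/mL for 48 h. MTT (5 mg/mL stock, 20 μL per 100 μL) added for 2 h; absorbance read at 492 nm. Six repeats; inhibition rate computed from mean values.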

H1299 tumors [2] = experiment: Biodistribution in H1299 tumor-bearing mice; format: in vivo; conditions: H1299 models; DOX versus Asp-DOX; 5 mg/kg i.v.; 1 h
[3] = system: MDR1-overexpressing MDCK cells; experiment: Bidirectional transport assay; format: in vitro ADME; conditions: 50 μg/mL
Method in brief: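 MDCK-MDR1 cells grown in high-glucose DMEM with 10% FBS. Seeded at 2 × 10^5 cells per 1.12 cm2 on polycarbonate Transwell inserts (0.4-μm pores) and used after about 7 days. TEER checked first. After 20 min equilibration in HBSS with 25 mM HEPES, 50 μg/mL test compound was added to the apical or basolateral donor side at 37°C with 60 rpm shaking. Receiver sampled at 60 min for HPLC-fluorescence. PDR = Papp(B–A)/Papp(A–B); n = 3.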

HepG2 (LAT1-positive) = experiment: Cellular uptake in vitro, HepG2; format: cell-based, human; conditions: 2 h
Method in brief: as §1

[4] = Pharmacokinetics in healthy mice; format: in vivo
Method in brief: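 Healthy mice dosed 5 mg/kg via tail vein. Retrobulbar blood taken at 0, 2, 5, 10, 15, 30 min, 1, 2 and 4 h, mixed with 0.5 mM EDTA-PBS and spun at 1750 g for 15 min. Supernatant extracted with methanol, dried under nitrogen, reconstituted in mobile phase and analysed by HPLC. AUC0−t by non-compartmental i.v. bolus model.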

H1299 tumors [5] = experiment: Therapy study, H1299 tumor model; format: in vivo, mice; conditions: 5 mg/kg i.v. twice a week
Method in brief: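 Nude mice bearing s.c. HepG2 or H1299 xenografts, set up as in the biodistribution model, split into three groups once tumours reached 100 mm3. Groups given saline, doxorubicin or test compound at 5 mg/kg i.v. twice a week. Tumours measured twice weekly; volume = length × width²/2; volumes compared after 21 days of treatment.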

Sequence of LAT1 (Q01650 whole entry): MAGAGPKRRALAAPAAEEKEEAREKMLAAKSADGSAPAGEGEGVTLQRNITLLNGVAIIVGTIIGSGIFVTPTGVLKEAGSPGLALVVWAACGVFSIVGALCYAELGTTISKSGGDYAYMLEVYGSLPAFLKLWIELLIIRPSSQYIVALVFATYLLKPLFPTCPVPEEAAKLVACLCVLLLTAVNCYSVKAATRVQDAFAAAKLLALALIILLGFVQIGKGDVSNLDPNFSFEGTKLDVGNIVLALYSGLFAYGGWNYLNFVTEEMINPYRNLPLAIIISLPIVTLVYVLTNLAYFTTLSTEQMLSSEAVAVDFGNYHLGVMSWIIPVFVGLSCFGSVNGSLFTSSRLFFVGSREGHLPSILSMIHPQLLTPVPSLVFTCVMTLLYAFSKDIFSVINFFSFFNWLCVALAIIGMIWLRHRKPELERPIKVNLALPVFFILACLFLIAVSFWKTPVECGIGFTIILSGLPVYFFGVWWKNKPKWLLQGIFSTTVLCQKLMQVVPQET
Sequence of LAT1 (P08195 102-630 partner): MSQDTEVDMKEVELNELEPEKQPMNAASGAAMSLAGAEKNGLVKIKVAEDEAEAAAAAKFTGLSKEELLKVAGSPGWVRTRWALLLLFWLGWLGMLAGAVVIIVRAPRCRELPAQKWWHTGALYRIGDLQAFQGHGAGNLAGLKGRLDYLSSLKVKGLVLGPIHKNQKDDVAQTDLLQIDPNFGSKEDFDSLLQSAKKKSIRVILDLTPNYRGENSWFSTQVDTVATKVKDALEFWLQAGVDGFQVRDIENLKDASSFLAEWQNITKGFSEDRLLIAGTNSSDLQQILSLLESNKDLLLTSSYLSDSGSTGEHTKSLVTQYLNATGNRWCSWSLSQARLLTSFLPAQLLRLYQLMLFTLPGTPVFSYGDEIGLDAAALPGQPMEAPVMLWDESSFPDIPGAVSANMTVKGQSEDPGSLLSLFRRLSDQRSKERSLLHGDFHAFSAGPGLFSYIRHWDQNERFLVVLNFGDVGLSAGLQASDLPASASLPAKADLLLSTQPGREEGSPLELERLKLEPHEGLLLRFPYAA

SMILES: COc1cccc2c1C(=O)c1c(O)c3c(c(O)c1C2=O)C[C@@](O)(C(=O)CO)C[C@@H]3O[C@H]1C[C@H](N)[C@H](O)[C@H](C)O1 [DOX, doxorubicin]
- Drug levels in heart, liver, and lung (HepG2 tumors): significantly higher
- Uptake (H1299 (LAT1-negative); dose 10 μg/mL): 0.20 ± 0.059 µg/mL
- Uptake (H1299 (LAT1-negative); dose 20 μg/mL): 0.33 ± 0.019 µg/mL
- Uptake (H1299 (LAT1-negative); dose 50 μg/mL): 0.69 ± 0.055 µg/mL
- IC50 [1]: 36.51 μg/ml μg/mL
- Drug levels in tissues (H1299 tumors [2]): higher than that of Asp-DOX in all tissues
- PDR (efflux rate, Papp(B–A):Papp(A–B)) [3]: 13.01 ± 1.425
- Papp A–B ([3]; apical to basolateral, 60 min): 0.53 ± 0.093 10^−6 cm/s
- Papp B–A ([3]; basolateral to apical, 60 min): 6.63 ± 0.328 10^−6 cm/s
- Uptake (HepG2 (LAT1-positive); dose 10 μg/mL): 0.21 ± 0.030 µg/mL
- Uptake (HepG2 (LAT1-positive); dose 20 μg/mL): 0.44 ± 0.032 µg/mL
- Uptake (HepG2 (LAT1-positive); dose 50 μg/mL): 0.70 ± 0.079 µg/mL
- t1/2 ([4]; 5 mg/kg i.v. (tail vein), blood): 15.12 min
- AUC0−t ([4]; 5 mg/kg i.v., 0-4 h): 158.894 µg·min/mL
- Antitumor effect (H1299 tumors [5]): stronger than that of Asp-DOX and saline

SMILES: CSCC[C@H](N)C(=O)O [Met, methionine]
- Inhibition of the uptake of Asp-DOX by amino acids (LAT1): strongly inhibited
- Inhibition of the uptake of DOX by amino acids (LAT1): neither 100 μmol/L Leu, Met, or Phe, nor 100 μmol/L Ala, Glu, or Gly inhibited

SMILES: N[C@@H](Cc1ccccc1)C(=O)O [Phe, phenylalanine]
- Inhibition of the uptake of Asp-DOX by amino acids (LAT1): strongly inhibited
- Inhibition of the uptake of DOX by amino acids (LAT1): neither 100 μmol/L Leu, Met, or Phe, nor 100 μmol/L Ala, Glu, or Gly inhibited

More lines, main results first:

- Inhibition of the uptake of Asp-DOX by amino acids (LAT1): no inhibition
SMILES: C[C@H](N)C(=O)O [Ala]
- Inhibition of the uptake of DOX by amino acids (LAT1): neither 100 μmol/L Leu, Met, or Phe, nor 100 μmol/L Ala, Glu, or Gly inhibited

- Inhibition of the uptake of Asp-DOX by amino acids (LAT1): no inhibition
SMILES: N[C@@H](CCC(=O)O)C(=O)O [Glu]
- Inhibition of the uptake of DOX by amino acids (LAT1): neither 100 μmol/L Leu, Met, or Phe, nor 100 μmol/L Ala, Glu, or Gly inhibited

- Inhibition of the uptake of Asp-DOX by amino acids (LAT1): no inhibition
SMILES: NCC(=O)O [Gly]
- Inhibition of the uptake of DOX by amino acids (LAT1): neither 100 μmol/L Leu, Met, or Phe, nor 100 μmol/L Ala, Glu, or Gly inhibited

- Inhibition of the uptake of Asp-DOX by amino acids (LAT1): strongly inhibited
SMILES: CC(C)C[C@H](N)C(=O)O [Leu, leucine]
- Inhibition of the uptake of DOX by amino acids (LAT1): neither 100 μmol/L Leu, Met, or Phe, nor 100 μmol/L Ala, Glu, or Gly inhibited
